Source: ChEMBL document CHEMBL1148376, “Synthesis, monoamine transporter binding properties, and behavioral pharmacology of a series of 3beta-(substituted phenyl)-2beta-(3'-substituted isoxazol-5-yl)tropanes” (J Med Chem, 2004)

How the values were obtained:
[1] = target: Sodium-dependent dopamine transporter (Rattus norvegicus, UniProt P23977); assay: Inhibitory concentration required to inhibit dopamine transporter DAT was determined by using [3H]WIN-35428 radioligand
Summary of the method: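 Competition binding at the DAT with 0.5 nM [3H]WIN35,428 (final concentration). Other procedures follow earlier published methods.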

[2] = tested on: Mus musculus; assay: Percent change in locomotor activity in mice at 3 mg/kg i.p. in 1 h.; assay type: functional; details: route intraperitoneal
Summary of the method: (§1)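 Mice habituated 1/2 h to photocell activity chambers, then injected ip with compound homogenized in 0.5% methyl cellulose (10 mL/kg); vehicle controls; N = 5 or 6 per dose. Photobeam interruptions recorded in 10-min bins for 4 h, grouped into 1-h bins; one-way ANOVA with Newman-Keuls post hoc test (p < 0.05).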

[3] = tested on: Mus musculus; assay: Percent change in locomotor activity in mice at 3 mg/kg i.p. in 2 h.; assay type: functional; details: route intraperitoneal; summary of the method: as §1
[4] = tested on: Mus musculus; assay: Percent change in locomotor activity in mice at 3 mg/kg i.p. in 3 h.; assay type: functional; details: route intraperitoneal; summary of the method: as §1
[5] = tested on: Mus musculus; assay: Percent change in locomotor activity in mice at 3 mg/kg i.p. in 4 h.; assay type: functional; details: route intraperitoneal; summary of the method: as §1
[6] = tested on: Mus musculus; assay: Percent change from vehicle in locomotor activity in mice at 0.3 mg/kg (ip) in 1 h; assay type: functional
[7] = tested on: Mus musculus; assay: Percent change from vehicle in locomotor activity in mice at 0.3 mg/kg (ip) in 2 h; assay type: functional
[8] = tested on: Mus musculus; assay: Percent change from vehicle in locomotor activity in mice at 0.3 mg/kg (ip) in 3 h; assay type: functional
[9] = tested on: Mus musculus; assay: Percent change from vehicle in locomotor activity in mice at 0.3 mg/kg (ip) in 4 h; assay type: functional
[10] = tested on: Mus musculus; assay: Percent change in locomotor activity in mice at 1 mg/kg i.p. in 1 h.; assay type: functional; details: route intraperitoneal
[11] = tested on: Mus musculus; assay: Percent change in locomotor activity in mice at 1 mg/kg i.p. in 2 h.; assay type: functional; details: route intraperitoneal; summary of the method: as §1
[12] = tested on: Mus musculus; assay: Percent change locomotor activity in mice at 1 mg/kg i.p. in 3 h.; assay type: functional; details: route intraperitoneal; summary of the method: as §1
[13] = tested on: Mus musculus; assay: Percent change in locomotor activity in mice at 1 mg/kg i.p. in 4 h.; assay type: functional; details: route intraperitoneal; summary of the method: as §1
[14] = species: Mus musculus; assay: Effective dose for locomotor activity in mice in the peak hour.; assay type: functional
[15] = tested on: Rattus norvegicus; assay: Drug discrimination effect of compound in rats, expressed as percent of rats choosing the cocaine lever at dose 0.1 mg/kg (ip); assay type: functional
[16] = tested on: Rattus norvegicus; assay: Drug discrimination effect of compound in rats, expressed as percent of rats choosing the cocaine lever at dose 0.17 mg/kg (ip); assay type: functional
[17] = tested on: Rattus norvegicus; assay: Drug discrimination effect of compound in rats, expressed as percent of rats choosing the cocaine lever at dose 0.3 mg/kg (ip); assay type: functional
[18] = tested on: Rattus norvegicus; assay: Drug discrimination effect of compound in rats, expressed as percent of rats choosing the cocaine lever at dose 1 mg/kg (ip); assay type: functional
[19] = tested on: Rattus norvegicus; assay: Effective dose for drug discrimination effect in rat (ip); assay type: functional
Summary of the method: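 Cocaine-trained rat drug discrimination, FR10, 10-min sessions. Compound in 0.5% methyl cellulose given ip 15 min before session, usually to 7-8 rats per dose. Doses were raised from ≤20% to ≥80% cocaine-lever choice, capped at 30 mg/kg, >50% loss of pressing, or side effects.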

[20] = target: T1, Sodium-dependent serotonin transporter (Rattus norvegicus, UniProt P31652); assay: Binding affinity towards serotonin transporter 5-HTT was determined using [3H]paroxetine radioligand.
Summary of the method: (§2)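 Competition binding at the 5-HTT with 0.2 nM [3H]paroxetine (final concentration). Other procedures follow earlier published methods.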

[21] = target: T1, Sodium-dependent serotonin transporter; assay: Inhibitory concentration required to inhibit serotonin transporter 5-HTT was determined by using [3H]paroxetine radioligand; summary of the method: as §2
[22] = species: Mus musculus; assay: Hour 1 ratio to cocaine was determined for locomotor activity in mice; assay type: functional
[23] = target: T2, Norepinephrine transporter (Rattus norvegicus, UniProt Q9WTR4); assay: Binding affinity towards norepinephrine transporter was determined using [3H]nisoxetine radioligand.
Summary of the method: (§3)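 Competition binding at the NET with 0.5 nM [3H]nisoxetine (final concentration). Other procedures follow earlier published methods.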

[24] = target: T2, Norepinephrine transporter; assay: Inhibition of norepinephrine transporter (NET) determined using [3H]nisoxetine radioligand.; summary of the method: as §3
[25] = tested on: Rattus norvegicus; assay: Drug discrimination effect of compound in rats, expressed as percent of rats choosing the cocaine lever at dose 1.7 mg/kg (ip); assay type: functional
[26] = tested on: Rattus norvegicus; assay: Drug discrimination effect of compound in rats, expressed as percent of rats choosing the cocaine lever at dose 3 mg/kg (ip); assay type: functional
[27] = tested on: Rattus norvegicus; assay: Drug discrimination effect of compound in rats, expressed as percent of rats choosing the cocaine lever at dose 0.56 mg/kg (ip); assay type: functional
[28] = tested on: Mus musculus; assay: Percent change from vehicle in locomotor activity in mice at 10 mg/kg (ip) in 1 h; assay type: functional
[29] = tested on: Mus musculus; assay: Percent change from vehicle in locomotor activity in mice at 10 mg/kg (ip) in 2 h; assay type: functional
[30] = tested on: Mus musculus; assay: Percent change from vehicle in locomotor activity in mice at 10 mg/kg (ip) in 3 h; assay type: functional
[31] = tested on: Mus musculus; assay: Percent change from vehicle in locomotor activity in mice at 10 mg/kg (ip) in 4 h; assay type: functional
[32] = tested on: Rattus norvegicus; assay: Drug discrimination effect of compound in rats, expressed as percent of rats choosing the cocaine lever at dose 10 mg/kg (ip); assay type: functional
[33] = tested on: Rattus norvegicus; assay: Drug discrimination effect of compound in rats, expressed as percent of rats choosing the cocaine lever at dose 5.6 mg/kg (ip); assay type: functional

T1 sequence (P31652 whole entry): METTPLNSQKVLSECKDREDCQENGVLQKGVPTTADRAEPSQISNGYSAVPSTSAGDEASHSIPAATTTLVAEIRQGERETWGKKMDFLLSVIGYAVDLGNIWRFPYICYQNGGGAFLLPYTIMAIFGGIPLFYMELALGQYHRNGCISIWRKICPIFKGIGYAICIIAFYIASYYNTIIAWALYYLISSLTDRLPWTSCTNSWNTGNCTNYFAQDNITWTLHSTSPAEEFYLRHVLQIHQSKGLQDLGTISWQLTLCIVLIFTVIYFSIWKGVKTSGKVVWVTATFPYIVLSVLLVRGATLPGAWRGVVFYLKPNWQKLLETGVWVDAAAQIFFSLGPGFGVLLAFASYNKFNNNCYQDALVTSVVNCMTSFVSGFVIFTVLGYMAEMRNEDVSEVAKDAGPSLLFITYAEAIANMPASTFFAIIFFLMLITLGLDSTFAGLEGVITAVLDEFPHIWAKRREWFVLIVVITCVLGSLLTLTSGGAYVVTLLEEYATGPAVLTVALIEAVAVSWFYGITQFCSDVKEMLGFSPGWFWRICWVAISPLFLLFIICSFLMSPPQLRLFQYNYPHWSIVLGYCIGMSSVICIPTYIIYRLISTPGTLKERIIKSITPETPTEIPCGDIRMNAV
Sodium-dependent dopamine transporter, sequence (P23977 whole entry): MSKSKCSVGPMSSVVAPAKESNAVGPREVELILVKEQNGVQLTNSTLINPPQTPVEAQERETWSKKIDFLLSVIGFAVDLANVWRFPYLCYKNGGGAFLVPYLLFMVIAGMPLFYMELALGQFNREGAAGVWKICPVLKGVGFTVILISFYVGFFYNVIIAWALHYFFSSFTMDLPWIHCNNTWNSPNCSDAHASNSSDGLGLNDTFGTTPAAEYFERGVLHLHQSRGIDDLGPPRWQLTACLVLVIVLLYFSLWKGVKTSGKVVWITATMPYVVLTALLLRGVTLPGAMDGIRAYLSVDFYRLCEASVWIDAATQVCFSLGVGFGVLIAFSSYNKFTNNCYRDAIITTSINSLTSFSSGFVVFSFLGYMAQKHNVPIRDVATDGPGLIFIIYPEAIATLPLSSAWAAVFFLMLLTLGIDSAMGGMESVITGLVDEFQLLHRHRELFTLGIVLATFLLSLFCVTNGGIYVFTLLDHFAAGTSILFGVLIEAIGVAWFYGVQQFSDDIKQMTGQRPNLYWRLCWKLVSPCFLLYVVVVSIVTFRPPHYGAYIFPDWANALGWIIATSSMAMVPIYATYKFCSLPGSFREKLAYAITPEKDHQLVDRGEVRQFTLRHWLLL
T2 sequence (Q9WTR4 whole entry): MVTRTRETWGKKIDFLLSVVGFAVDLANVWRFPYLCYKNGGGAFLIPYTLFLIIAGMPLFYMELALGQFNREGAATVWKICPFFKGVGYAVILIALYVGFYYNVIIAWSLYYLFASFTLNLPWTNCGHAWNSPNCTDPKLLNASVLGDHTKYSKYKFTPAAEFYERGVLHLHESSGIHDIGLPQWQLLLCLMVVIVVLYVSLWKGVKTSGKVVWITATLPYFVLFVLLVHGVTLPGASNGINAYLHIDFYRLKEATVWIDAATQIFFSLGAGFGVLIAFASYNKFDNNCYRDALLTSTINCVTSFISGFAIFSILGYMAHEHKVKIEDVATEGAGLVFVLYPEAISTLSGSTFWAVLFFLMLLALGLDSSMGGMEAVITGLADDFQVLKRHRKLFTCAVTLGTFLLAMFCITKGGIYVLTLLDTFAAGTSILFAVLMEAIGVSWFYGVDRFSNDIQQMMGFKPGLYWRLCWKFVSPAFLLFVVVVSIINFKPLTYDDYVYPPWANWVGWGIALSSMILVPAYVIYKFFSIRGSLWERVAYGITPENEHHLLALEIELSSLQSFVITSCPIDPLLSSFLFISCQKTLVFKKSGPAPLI

Row | SMILES | IC50 [1] [nM] | Change [2] [%] | Change [3] [%] | Change [4] [%] | Change [5] [%] | Change [6] [%] | Change [7] [%] | Change [8] [%] | Change [9] [%] | Change [10] [%] | Change [11] [%] | Change [12] [%] | Change [13] [%] | ED50 [14] [mg/kg] | Drug discrimination effect [18] [%] | ED50 [19] [mg/kg] | Ki [20] [nM] | IC50 [21] [nM] | Ratio [22] | Ki [23] [nM] | other results
1 | Cc1ccc(C2CC3CCC(C2c2ccno2)N3C)cc1 (stereo not drawn) | 1.37 | 698 | 666 | 571 | 125 | -13 | -12 | 136 | -28 | 319 | 214 | 48 | -32 | 1 | 100 | 0.19 | 38 | 414 |  |  | Drug discrimination effect [15]: 0%; Drug discrimination effect [16]: 43%; Drug discrimination effect [17]: 83%
2 | CC(C)c1cc(C2C(c3ccc(Cl)cc3)CC3CCC2N3C)on1 (stereo not drawn) | 1.19 | 876 | 995 | 680 | 1745 | 34 | 41 | -21 | -39 | 370 | 632 | 188 | -2 | 0.8 | 13 |  | 211 | 2320 | 1.9 | 575 | IC50 [24]: 954 nM; Drug discrimination effect [25]: 25%; Drug discrimination effect [26]: 63%
3 | Cc1ccc(C2CC3CCC(C2c2cc(C)no2)N3C)cc1 (stereo not drawn) | 0.93 | 478 | 552 | 986 | 221 | 140 | 156 | 75 | 48 | 341 | 413 | 392 | 78 | 1.1 |  | 0.28 | 348 |  | 1.1 | 153 | IC50 [24]: 254 nM; Drug discrimination effect [15]: 13%; Drug discrimination effect [16]: 0%; Drug discrimination effect [17]: 83%
4 | CCc1cc(C2C(c3ccc(C)cc3)CC3CCC2N3C)on1 (stereo not drawn) | 1.62 | 613 | 893 | 725 | 81 | 34 | 99 | 173 | -72 | 449 | 489 | 222 | 48 | 0.9 | 75 | 0.82 | 582 | 6400 | 1.4 | 180 | IC50 [24]: 299 nM; Drug discrimination effect [17]: 0%; Drug discrimination effect [25]: 100%; Drug discrimination effect [27]: 14%
5 | Cc1ccc(-c2cc(C3C(c4ccc(Cl)cc4)CC4CCC3N4C)on2)cc1 (stereo not drawn) | 4.09 | 23 | 153 | 265 | 119 |  |  |  |  | 8 | 44 | -49 | 170 | 3.9 | 14 | 5.95 | 522 | 5740 | 0.7 | 1030 | Change [28]: 308%; Change [29]: 1034%; Change [30]: 1024%; Change [31]: 493%; IC50 [24]: 1710 nM; Drug discrimination effect [32]: 88%; Drug discrimination effect [26]: 14%; Drug discrimination effect [33]: 50%
6 | CN1C2CCC1C(c1ccno1)C(c1ccc(Cl)cc1)C2 (stereo not drawn) | 0.77 | 486 | 137 | -40 | -71 | 57 | 86 | 70 | -20 | 186 | 284 | 345 | 182 | 1.2 | 100 | 0.41 | 8.2 | 91 | 1.1 | 52 | IC50 [24]: 87 nM; Drug discrimination effect [15]: 13%; Drug discrimination effect [16]: 29%; Drug discrimination effect [17]: 63%; Drug discrimination effect [27]: 25%
